Source: ChEMBL document CHEMBL2016475, “Discovery of small molecule HIV-1 integrase dimerization inhibitors” (Bioorg Med Chem Lett, 2012)
pIC50: −log10 of the molar value. Active and inactive are the calls of the source. No cut-off for these calls is given here.

How the values were obtained:
[1] = molecular target: Human immunodeficiency virus type 1 integrase (Human immunodeficiency virus 1) (UniProt Q7ZJM1); test: Inhibition of GST-tagged HIV1 integrase and C-terminal His6-tagged HIV1 integrase dimerization at 100 uM after 3 hrs by AlphaScreen-based dimerization assay
Sequence of Human immunodeficiency virus type 1 integrase (Human immunodeficiency virus 1) (Q7ZJM1 as listed by the source): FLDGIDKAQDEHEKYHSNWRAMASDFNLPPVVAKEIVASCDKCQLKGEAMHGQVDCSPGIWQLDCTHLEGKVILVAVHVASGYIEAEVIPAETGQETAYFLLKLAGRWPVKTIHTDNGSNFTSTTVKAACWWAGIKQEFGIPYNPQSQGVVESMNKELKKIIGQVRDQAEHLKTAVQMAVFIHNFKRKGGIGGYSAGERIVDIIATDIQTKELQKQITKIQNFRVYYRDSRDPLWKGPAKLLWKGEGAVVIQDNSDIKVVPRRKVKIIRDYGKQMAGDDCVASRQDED
Procedure, shortened: (§1)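 AlphaScreen proximity assay. GST-tagged HIV-1 IN is mixed with His6-tagged IN and incubated so monomers exchange between pre-existing dimers, giving a steady-state mix of homo- and GST/His6 heterodimers. Photon counts are normalized to DMSO and blank controls and expressed as normalized signal (%). Dose–response curves give the IC50, and single-concentration tests give percent inhibition.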

[2] = molecular target: T1, Human immunodeficiency virus type 1 integrase (Human immunodeficiency virus 1, UniProt Q7ZJM1); test: Inhibition of HIV1 integrase using oligodeoxynucleotide as substrate after 1 hr by ELISA
T1 sequence (Q7ZJM1 whole entry): as the sequence (Q7ZJM1 as listed by the source) above

[3] = molecular target: T1, Human immunodeficiency virus type 1 integrase; test: Inhibition of GST-tagged HIV1 integrase and C-terminal His6-tagged HIV1 integrase dimerization after 3 hrs by AlphaScreen-based dimerization assay; procedure, shortened: as §1

SMILES	inhibition [1]	pIC50 [2]	pIC50 [3]
COc1cccc(-c2nc(C)c(C(=O)Nc3cc(C)ccc3O)s2)c1	32%		
C[C@H](Oc1ccc2c(c1)CCC2)C(=O)NNC(=O)Nc1cccc([N+](=O)[O-])c1	inactive		
O=C(CNc1ccc2ccccc2c1)N/N=C/c1ccc(-c2ccc(Cl)cc2)o1	49%		
O=C(NCCNC(=O)c1cc2ccccc2cc1O)c1cc2ccccc2cc1O	inactive		
Cc1ccc(C2(O)CCN(CCNC(=O)Cc3cccc(C)c3)CC2)cc1	inactive		
COc1ccc(/C=C/C(=O)Nc2ncc(Cc3cccc(C)c3)s2)cc1	inactive		
CCn1c2ccccc2c2cc(NC(=O)/C=C(\C)NNC(=O)Cc3cccc4ccccc34)ccc21	inactive		
COc1ccc(CCNC(=O)C/C(C)=N/NC(=O)c2cc3ccccc3cc2O)cc1OC	83%	4.10	4.42
Cc1cc(C)cc(OCC(=O)NNC(=O)c2ccc3ccccc3c2O)c1	inactive		
COc1cccc2[nH]c(C(=O)NCCC(=O)Nc3nc4ccccc4s3)cc12	inactive		
O=C(N/N=C/c1ccc(-c2ccc(Cl)cc2Cl)o1)c1cc2ccccc2cc1O	49%		
C/C(CC(=O)Nc1ccc(OCc2ccccc2)cc1)=N\NC(=O)c1cc2ccccc2cc1O	54%		
COc1ccc(OC)c2[nH]c(C(=O)NCCC(=O)NCCc3c[nH]c4ccccc34)cc12	73%		
O=C(NCCNC(=O)c1cc2ccccc2o1)c1nc2ccccc2c(=O)[nH]1	inactive		
O=C(Nc1cccc(-c2cnc3ccccc3n2)c1)c1cc2ccccc2cc1O	inactive		
COc1ccc(C(=O)N/N=C(\C)CC(=O)NCc2ccccc2)cc1OC	inactive		
Cc1ccc(C(=O)CCC(=O)Nc2nc3c(s2)CCc2c-3cnn2C)cc1C	13%		
CCc1ccc(O)c(NC(=S)NC(=O)COc2cc(C)c(Cl)c(C)c2)c1	23%		
O=C(NCCNC(=O)c1nc2ccccc2c(=O)[nH]1)c1ccc2ccccc2n1	inactive		
COc1ccc(CNC(=O)C/C(C)=N/NC(=O)c2cc3ccccc3cc2O)cc1	50%		3.89
COc1ccc(OC)c2[nH]c(C(=O)NCCCC(=O)Nc3ccc4c(c3)OCCO4)cc12	58%		
O=C(N/N=C/c1ccc(Sc2ccccn2)o1)c1cc2ccccc2cc1O	30%		
C/C(CC(=O)Nc1ccc(Cl)c(Cl)c1)=N\NC(=O)c1cc2ccccc2cc1O	inactive		
COc1cccc2[nH]c(C(=O)NCCCC(=O)Nc3ccc4c(c3)OCCO4)cc12	50%		
CC(CCc1ccccc1)NC(=O)c1ccc(NC(=O)C2COc3ccccc3O2)cc1 (stereo not drawn)	14%		
